Source: ChEMBL document CHEMBL1141929, “(2R)-4-oxo-4-[3-(trifluoromethyl)-5,6-dihydro[1,2,4]triazolo[4,3-a]pyrazin-7(8H)-yl]-1-(2,4,5-trifluorophenyl)butan-2-amine: a potent, orally active dipeptidyl peptidase IV inhibitor for the treatment of type 2 diabetes” (J Med Chem, 2005)

Legend:
[1] = target: Dipeptidyl peptidase 4 (Homo sapiens, UniProt P27487)
[2] = Maximum concentration was measured in plasma of rat upon peroral dose of 2 mpk; format: ADME, organism-based; parameters: dose 2 mpk, route oral; settings: po, 2 mg/kg
In short: (§1)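 Pharmacokinetics in rat, dog and monkey. Dosing was iv 1 mpk and po 2 mpk.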

[3] = target: Dipeptidyl peptidase 9 (Homo sapiens, UniProt Q86TI2); assay: In vitro inhibitory concentration was measured against dipeptidylpeptidase 9
Dipeptidyl peptidase 9, sequence (Q86TI2 whole entry): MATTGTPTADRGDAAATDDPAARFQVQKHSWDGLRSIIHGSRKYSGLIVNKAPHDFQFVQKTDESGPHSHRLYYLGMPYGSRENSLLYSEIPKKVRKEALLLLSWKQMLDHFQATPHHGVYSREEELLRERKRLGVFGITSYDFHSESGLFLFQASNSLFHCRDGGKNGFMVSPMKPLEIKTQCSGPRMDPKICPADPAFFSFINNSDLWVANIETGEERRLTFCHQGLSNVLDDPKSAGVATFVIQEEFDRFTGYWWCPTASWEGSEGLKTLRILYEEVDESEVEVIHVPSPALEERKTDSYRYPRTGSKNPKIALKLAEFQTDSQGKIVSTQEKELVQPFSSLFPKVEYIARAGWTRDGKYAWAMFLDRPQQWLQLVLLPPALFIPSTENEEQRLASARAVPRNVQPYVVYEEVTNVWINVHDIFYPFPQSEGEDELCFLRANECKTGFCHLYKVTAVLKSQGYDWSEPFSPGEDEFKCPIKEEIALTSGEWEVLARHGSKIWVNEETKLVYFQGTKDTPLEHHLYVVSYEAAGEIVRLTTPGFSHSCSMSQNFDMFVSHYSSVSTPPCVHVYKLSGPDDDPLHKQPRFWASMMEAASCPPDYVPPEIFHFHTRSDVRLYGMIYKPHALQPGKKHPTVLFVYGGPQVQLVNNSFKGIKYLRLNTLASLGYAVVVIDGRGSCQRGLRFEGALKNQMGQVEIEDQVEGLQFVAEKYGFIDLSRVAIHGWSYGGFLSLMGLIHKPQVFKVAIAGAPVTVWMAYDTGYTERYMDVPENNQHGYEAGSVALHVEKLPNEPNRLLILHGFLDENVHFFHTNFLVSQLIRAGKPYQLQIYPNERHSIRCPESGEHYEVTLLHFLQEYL

[4] = Plasma clearance was measured in rat; format: ADME, organism-based; settings: read-out: Clp
In short: as §1

[5] = Oral bioavailability in rat; format: ADME, organism-based; settings: in vivo
In short: as §1

[6] = Plasma half-life was measured in plasma of rat; format: ADME, cell-free
In short: as §1

[7] = target: Dipeptidyl peptidase 2 (Homo sapiens, UniProt Q9UHL4); assay: In vitro inhibitory concentration was measured against quiescent cell proline dipeptidase
[8] = Plasma half-life was measured in dog; format: ADME, cell-free, Canis lupus familiaris
In short: as §1

[9] = Plasma clearance was measured in monkey; format: ADME, organism-based; settings: cercopithecidae, read-out: Clp
In short: as §1

[10] = Oral bioavailability in dog; format: ADME, organism-based, Canis lupus familiaris; settings: in vivo
In short: as §1

[11] = Plasma clearance was measured in dog; format: ADME, organism-based, Canis lupus familiaris; settings: read-out: Clp
In short: as §1

[12] = Maximum concentration in plasma of monkey upon peroral dose of 2 mpk; format: ADME, organism-based; parameters: dose 2 mpk, route oral; settings: cercopithecidae, po, 2 mg/kg
In short: as §1

[13] = Oral bioavailability in monkey; format: ADME, organism-based; settings: cercopithecidae, in vivo
In short: as §1

[14] = Maximum concentration in plasma of dog upon peroral dose of 2 mpk; format: ADME, organism-based, Canis lupus familiaris; parameters: dose 2 mpk, route oral; settings: po, 2 mg/kg
In short: as §1

[15] = Plasma half-life was measured in monkey; format: ADME; settings: cercopithecidae
In short: as §1

[16] = Plasma half-life was measured in rat; format: ADME, organism-based
In short: as §1

[17] = Maximum concentration in plasma of rat upon peroral dose of 2 mpk; format: ADME, organism-based; parameters: dose 2 mpk, route oral; settings: po, 2 mg/kg
In short: as §1

[18] = Maximum concentration was measured in plasma of monkey upon peroral dose of 2 mpk; format: ADME, organism-based; parameters: dose 2 mpk, route oral; settings: cercopithecidae, po, 2 mg/kg
In short: as §1

[19] = Maximum concentration was measured in plasma of dog upon peroral dose of 2 mpk; format: ADME, organism-based, Canis lupus familiaris; parameters: dose 2 mpk, route oral; settings: po, 2 mg/kg
In short: as §1

Dipeptidyl peptidase 4, sequence (P27487 whole entry): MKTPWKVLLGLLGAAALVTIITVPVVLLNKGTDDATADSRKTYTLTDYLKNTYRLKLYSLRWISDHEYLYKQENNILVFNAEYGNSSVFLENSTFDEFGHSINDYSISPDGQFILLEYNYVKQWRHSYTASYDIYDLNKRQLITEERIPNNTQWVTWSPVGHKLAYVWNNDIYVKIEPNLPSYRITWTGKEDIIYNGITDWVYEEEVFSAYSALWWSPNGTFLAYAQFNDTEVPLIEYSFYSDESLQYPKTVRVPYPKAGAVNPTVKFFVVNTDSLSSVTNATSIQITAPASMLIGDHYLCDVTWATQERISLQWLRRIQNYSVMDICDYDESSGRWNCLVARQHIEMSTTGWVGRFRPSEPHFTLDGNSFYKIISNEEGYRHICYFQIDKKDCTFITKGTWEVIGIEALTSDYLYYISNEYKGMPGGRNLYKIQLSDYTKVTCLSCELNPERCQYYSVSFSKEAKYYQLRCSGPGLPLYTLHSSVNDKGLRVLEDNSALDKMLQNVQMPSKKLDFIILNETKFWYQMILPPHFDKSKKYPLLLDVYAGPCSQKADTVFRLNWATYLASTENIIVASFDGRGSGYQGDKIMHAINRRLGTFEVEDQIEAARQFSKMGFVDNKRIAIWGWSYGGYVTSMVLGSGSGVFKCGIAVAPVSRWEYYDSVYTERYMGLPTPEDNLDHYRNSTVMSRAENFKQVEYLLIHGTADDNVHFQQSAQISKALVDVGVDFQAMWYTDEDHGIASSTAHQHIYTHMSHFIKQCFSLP

Structure (SMILES)	IC50 [1]	Cmax [2]	IC50 [3]	clearance [4]	bioavailability [5]	half-life [6]	IC50 [7]	half-life [8]	clearance [9]	bioavailability [10]	clearance [11]	Cmax [12]	bioavailability [13]	Cmax [14]	half-life [15]	half-life [16]	Cmax [17]	Cmax [18]	Cmax [19]
N[C@@H](CC(=O)N1CCNCC1)Cc1ccc(F)c(F)c1	3.1 µM																		
Cl.N[C@@H](CC(=O)N1CCn2c(nnc2C(F)(F)F)C1)Cc1cc(F)c(F)cc1F		330 nM						4.9 h	28 mL/min/kg	100%	6 mL/min/kg		68%		3.7 h	1.7 h		330 nM	2200 nM
Cl.N[C@@H](CC(=O)N1CCn2cnnc2C1)Cc1cc(F)c(F)cc1F	0.068 µM	30 nM	> 100 µM	40 mL/min/kg	3%		> 10 µM									1 h			
Cl.N[C@@H](CC(=O)N1CCn2c(nnc2C(F)(F)F)C1)Cc1ccc(F)c(F)c1		140 nM	> 100 µM	51 mL/min/kg	44%		98 µM									1.8 h			
Cl.N[C@@H](CC(=O)N1CCn2c(nnc2C(F)(F)C(F)(F)F)C1)Cc1cc(F)c(F)cc1F	0.071 µM	160 nM	> 100 µM	58 mL/min/kg	61%		78 µM									2.3 h			
Cl.N[C@@H](CC(=O)N1CCn2c(nnc2C(F)(F)C(F)(F)F)C1)Cc1cc(F)ccc1F	0.103 µM	2 nM	> 100 µM	109 mL/min/kg	1%		> 100 µM									1.5 h			

The next lines start with the values.

IC50 [1]	Cmax [2]	IC50 [3]	clearance [4]	bioavailability [5]	half-life [6]	IC50 [7]	half-life [8]	clearance [9]	bioavailability [10]	clearance [11]	Cmax [12]	bioavailability [13]	Cmax [14]	half-life [15]	half-life [16]	Cmax [17]	Cmax [18]	Cmax [19]	Structure (SMILES)
	190 nM	> 100 µM	43 mL/min/kg	51%	1.6 h	> 100 µM													Cl.N[C@@H](CC(=O)N1CCn2c(nnc2C(F)(F)F)C1)Cc1cc(F)ccc1F
0.455 µM		> 100 µM				> 10 µM													N[C@@H](CC(=O)N1CCn2cnnc2C1)Cc1ccc(F)c(F)c1
0.231 µM		> 100 µM	45 mL/min/kg	2%		64 µM	2.3 h	26 mL/min/kg	33%	13 mL/min/kg	12 nM	1%	730 nM	1.3 h	2.7 h	10 nM			CCc1nnc2n1CCN(C(=O)C[C@H](N)Cc1ccc(F)c(F)c1)C2.Cl
